pIC50: −log10 of the molar value. Values after ≈ are worked out from the molar mass of the structure shown.
How the values were obtained:
[1] = target: Signal peptidase I (Escherichia coli K-12) (UniProt P00803); assay: Inhibition of Escherichia coli type 1 signal peptidase lepB assessed as residual activity at 0.625 uM preincubated for 10 mins followed by Dabcyl-VGGTATAYGAFSRPGLE-(EDANS)-OH substrate addition measured after 2 hrs by FRET based assay (reference value: 100%)
How it was run: (§1)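 EcLepB (about 50 nM estimated) preincubated 10 min with compound. Reaction started with Dabcyl/EDANS FRET peptide at 8 µM final (Km 20 µM). Fluorescence followed continuously at 535 nm, 22 °C, for 2 h. Cleavage rates plotted against inhibitor concentration; IC50 from non-linear regression of sigmoidal dose-response curves.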

[2] = target: Signal peptidase I (Escherichia coli K-12) (UniProt P00803); assay: Inhibition of Escherichia coli type 1 signal peptidase lepB assessed as residual activity at 10 uM preincubated for 10 mins followed by Dabcyl-VGGTATAYGAFSRPGLE-(EDANS)-OH substrate addition measured after 2 hrs by FRET based assay (reference value: 100%); how it was run: as §1
[3] = target: Signal peptidase I (Escherichia coli K-12) (UniProt P00803); assay: Inhibition of Escherichia coli type 1 signal peptidase lepB assessed as residual activity at 0.0024 uM preincubated for 10 mins followed by Dabcyl-VGGTATAYGAFSRPGLE-(EDANS)-OH substrate addition measured after 2 hrs by FRET based assay (reference value: 100%); how it was run: as §1
[4] = system: Acinetobacter baumannii; assay: Antibacterial activity against Acinetobacter baumannii ATCC 19606 after 16 to 20 hrs by broth microdilution method; assay type: functional; details: ATCC 19606 = CIP 70.34 = JCM 6841
How it was run: (§2)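 Broth microdilution in cation-adjusted Mueller-Hinton II per EUCAST/CLSI; two-fold compound series 64 down to 0.25 µg/mL final. Inoculum from fresh colonies (non-selective agar, 18-24 h, 35 ± 2 °C), adjusted to 0.5 McFarland, diluted to about 5 × 10^5 CFU/mL final. Static incubation 16-20 h at 35 ± 2 °C; MIC read visually as complete growth inhibition against medium-only wells.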

[5] = system: Escherichia coli; assay: Antibacterial activity against tolC deficient Escherichia coli CH3130 after 16 to 20 hrs by broth microdilution method; assay type: functional; how it was run: as §2
[6] = target: Signal peptidase I (Escherichia coli K-12) (UniProt P00803); assay: Inhibition of Escherichia coli type 1 signal peptidase lepB assessed as residual activity at 0.0195 uM preincubated for 10 mins followed by Dabcyl-VGGTATAYGAFSRPGLE-(EDANS)-OH substrate addition measured after 2 hrs by FRET based assay (reference value: 100%); how it was run: as §1
[7] = target: Signal peptidase I (Escherichia coli K-12, UniProt P00803); assay: Inhibition of Escherichia coli type 1 signal peptidase lepB preincubated for 10 mins followed by Dabcyl-VGGTATAYGAFSRPGLE-(EDANS)-OH substrate addition measured after 2 hrs by FRET based assay; how it was run: as §1
Signal peptidase I, sequence (P00803 whole entry): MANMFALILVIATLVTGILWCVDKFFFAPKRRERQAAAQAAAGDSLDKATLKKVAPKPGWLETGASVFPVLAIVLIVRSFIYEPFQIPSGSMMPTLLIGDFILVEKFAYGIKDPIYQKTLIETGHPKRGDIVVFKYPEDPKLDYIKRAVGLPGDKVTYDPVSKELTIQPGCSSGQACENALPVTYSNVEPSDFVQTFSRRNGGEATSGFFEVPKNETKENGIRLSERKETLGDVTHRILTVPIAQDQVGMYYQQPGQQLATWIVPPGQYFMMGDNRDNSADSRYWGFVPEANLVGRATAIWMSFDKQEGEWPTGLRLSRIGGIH

[8] = system: HepG2; assay: Cytotoxicity against human HepG2 cells after 72 hrs by FMSA; assay type: cell-based; details: HepG2, 72 h
How it was run: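 HepG2 (ATCC) grown in EMEM with 10% FBS, pen/strep, 2 mM L-glutamine, used up to 20 passages. Seeded at 1000 cells/well, cultured overnight, then dosed acoustically from DMSO stocks. Eight two-fold dilutions in duplicate from top 64 or 32 µM; 72 h at 37 °C, 5% CO2. Fluorescein diacetate hydrolysis read at ex 485/em 530 nm; IC50 by non-linear regression.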

[9] = target: Signal peptidase I (Escherichia coli K-12) (UniProt P00803); assay: Inhibition of Escherichia coli type 1 signal peptidase lepB assessed as residual activity at 0.0012 uM preincubated for 10 mins followed by Dabcyl-VGGTATAYGAFSRPGLE-(EDANS)-OH substrate addition measured after 2 hrs by FRET based assay (reference value: 100%); how it was run: as §1
[10] = target: Signal peptidase I (Escherichia coli K-12) (UniProt P00803); assay: Inhibition of Escherichia coli type 1 signal peptidase lepB assessed as residual activity at 1.25 uM preincubated for 10 mins followed by Dabcyl-VGGTATAYGAFSRPGLE-(EDANS)-OH substrate addition measured after 2 hrs by FRET based assay (reference value: 100%); how it was run: as §1
[11] = target: Signal peptidase I (Escherichia coli K-12) (UniProt P00803); assay: Inhibition of Escherichia coli type 1 signal peptidase lepB assessed as residual activity at 0.0781 uM preincubated for 10 mins followed by Dabcyl-VGGTATAYGAFSRPGLE-(EDANS)-OH substrate addition measured after 2 hrs by FRET based assay (reference value: 100%); how it was run: as §1
[12] = system: Escherichia coli; assay: Antibacterial activity against Escherichia coli D22 CGSG 5163 harboring Ips mutant after 16 to 20 hrs by broth microdilution method; assay type: functional
How it was run: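 Broth microdilution in cation-adjusted Mueller-Hinton II broth, following EUCAST and CLSI guidelines. Two-fold series at final concentrations 64 down to 0.25 µg/mL, with medium-only and growth controls. Inoculum from fresh colonies (18-24 h, 35 °C ± 2 °C) adjusted to 0.5 McFarland, final ≈5 × 10^5 CFU/mL. Plates incubated unshaken 16-20 h at 35 °C ± 2 °C. MIC read visually as complete inhibition of growth.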

[13] = target: Signal peptidase I (Escherichia coli K-12) (UniProt P00803); assay: Inhibition of Escherichia coli type 1 signal peptidase lepB assessed as residual activity at 0.0006 uM preincubated for 10 mins followed by Dabcyl-VGGTATAYGAFSRPGLE-(EDANS)-OH substrate addition measured after 2 hrs by FRET based assay (reference value: 100%); how it was run: as §1
[14] = target: Signal peptidase I (Escherichia coli K-12) (UniProt P00803); assay: Inhibition of Escherichia coli type 1 signal peptidase lepB assessed as residual activity at 0.3125 uM preincubated for 10 mins followed by Dabcyl-VGGTATAYGAFSRPGLE-(EDANS)-OH substrate addition measured after 2 hrs by FRET based assay (reference value: 100%); how it was run: as §1
[15] = system: Klebsiella pneumoniae; assay: Antibacterial activity against Klebsiella pneumoniae ATCC 13883 after 16 to 20 hrs by broth microdilution method; assay type: functional; how it was run: as §2
[16] = Hemolytic activity in human RBC at 100 uM after 45 mins by spectrophotometric method relative to control; assay type: ADME, cell-based, Erythrocyte; details: red blood cells (erythrocytes), read-out: Activity
How it was run: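 Heparinized human blood; red cells washed three times in Tyrode buffer pH 7.4. Compound at 100 µM final with 1% DMSO and 50% RBC, shaken (250 rpm) 45 min at 37 °C. Cells pelleted (1000 × g, 10 min); supernatant haemoglobin at 540 nm. Percent lysis relative to buffer-only and 2% Triton X-100 controls.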

[17] = target: Signal peptidase I (Escherichia coli K-12) (UniProt P00803); assay: Inhibition of Escherichia coli type 1 signal peptidase lepB assessed as residual activity at 0.0049 uM preincubated for 10 mins followed by Dabcyl-VGGTATAYGAFSRPGLE-(EDANS)-OH substrate addition measured after 2 hrs by FRET based assay (reference value: 100%); how it was run: as §1
[18] = target: Signal peptidase I (Escherichia coli K-12) (UniProt P00803); assay: Inhibition of Escherichia coli type 1 signal peptidase lepB assessed as residual activity at 0.0391 uM preincubated for 10 mins followed by Dabcyl-VGGTATAYGAFSRPGLE-(EDANS)-OH substrate addition measured after 2 hrs by FRET based assay (reference value: 100%); how it was run: as §1
[19] = target: Signal peptidase I (Escherichia coli K-12) (UniProt P00803); assay: Inhibition of Escherichia coli type 1 signal peptidase lepB assessed as residual activity at 0.0098 uM preincubated for 10 mins followed by Dabcyl-VGGTATAYGAFSRPGLE-(EDANS)-OH substrate addition measured after 2 hrs by FRET based assay (reference value: 100%); how it was run: as §1
[20] = target: Signal peptidase I (Escherichia coli K-12) (UniProt P00803); assay: Inhibition of Escherichia coli type 1 signal peptidase lepB assessed as residual activity at 2.5 uM preincubated for 10 mins followed by Dabcyl-VGGTATAYGAFSRPGLE-(EDANS)-OH substrate addition measured after 2 hrs by FRET based assay (reference value: 100%); how it was run: as §1
[21] = system: Escherichia coli; assay: Antibacterial activity against Escherichia coli ATCC 25922 after 16 to 20 hrs by broth microdilution method; assay type: functional; how it was run: as §2
[22] = system: Staphylococcus aureus; assay: Antibacterial activity against Staphylococcus aureus ATCC 29213 after 16 to 20 hrs by broth microdilution method; assay type: functional; how it was run: as §2
[23] = target: Signal peptidase I (Escherichia coli K-12) (UniProt P00803); assay: Inhibition of Escherichia coli type 1 signal peptidase lepB assessed as residual activity at 5 uM preincubated for 10 mins followed by Dabcyl-VGGTATAYGAFSRPGLE-(EDANS)-OH substrate addition measured after 2 hrs by FRET based assay (reference value: 100%); how it was run: as §1
[24] = target: Signal peptidase I (Escherichia coli K-12) (UniProt P00803); assay: Inhibition of Escherichia coli type 1 signal peptidase lepB assessed as residual activity at 0.1563 uM preincubated for 10 mins followed by Dabcyl-VGGTATAYGAFSRPGLE-(EDANS)-OH substrate addition measured after 2 hrs by FRET based assay (reference value: 100%); how it was run: as §1
[25] = system: Pseudomonas aeruginosa; assay: Antibacterial activity against Pseudomonas aeruginosa PAO1 after 16 to 20 hrs by broth microdilution method; assay type: functional; how it was run: as §2
[26] = system: Pseudomonas aeruginosa; assay: Antibacterial activity against efflux defective Pseudomonas aeruginosa PAO750 after 16 to 20 hrs by broth microdilution method; assay type: functional; how it was run: as §2

Signal peptidase I (Escherichia coli K-12), sequence (P00803 whole entry): as above

Row | SMILES | Activity [1] [%] | Activity [2] [%] | Activity [3] [%] | MIC [4] [µg/mL] | MIC [5] [µg/mL] | Activity [6] [%] | pIC50 [7] | pIC50 [8] | Activity [9] [%] | Activity [10] [%] | Activity [11] [%] | MIC [12] [µg/mL] | Activity [13] [%] | Activity [14] [%] | MIC [15] [µg/mL] | hemolysis at 0.75 h, 100 µM [16] [%] | Activity [17] [%] | Activity [18] [%] | Activity [19] [%] | Activity [20] [%] | further results
1 | CCCCCCc1ccc(-c2ccc(C(=O)N[C@@H](CCCN)C(=O)N(C)[C@H](C(=O)N[C@@H](C)C(=O)N[C@H]3Cc4cn(nn4)CCCN4C[C@@H]5OB(O[C@@H]5C4)[C@H](C)NC3=O)[C@@H](C)O)cc2)cc1 | 30.7 | 3.7 | 95.7 | 64 (≈ 71.2 µM) | 16 (≈ 17.8 µM) | 75.7 | 7.01 | 5.07 | 95.3 | 23.6 | 52.1 | 32 (≈ 35.6 µM) | 95.8 | 34.2 | 32 (≈ 35.6 µM) | 9.6 | 92.7 | 69.9 | 88.1 | 18.2 | MIC [21]: 64 µg/mL (≈ 71.2 µM); MIC [22]: 32 µg/mL (≈ 35.6 µM); Activity [23]: 8%; Activity [24]: 40%; MIC [25]: > 64 µg/mL; MIC [26]: 64 µg/mL (≈ 71.2 µM)
2 | CCCCCCc1ccc(-c2ccc(C(=O)N[C@@H](CCCN)C(=O)N[C@H](C(=O)N[C@@H](C)C(=O)N[C@H]3Cc4cn(nn4)CCCN4C[C@@H]5OB(O[C@@H]5C4)[C@H](C)NC3=O)[C@@H](C)O)cc2)cc1 | 35.3 | 5.6 | 86.2 | 16 (≈ 18.1 µM) | 8 (≈ 9.04 µM) | 68.6 | 6.98 | 5.40 | 85.6 | 32.8 | 42.8 | 8 (≈ 9.04 µM) | 89.5 | 43 | 32 (≈ 36.2 µM) | 17.4 | 80.9 | 47.9 | 76.7 | 28.1 | MIC [21]: 32 µg/mL (≈ 36.2 µM); MIC [22]: 32 µg/mL (≈ 36.2 µM); Activity [23]: 14.9%; Activity [24]: 47.3%; MIC [25]: > 64 µg/mL; MIC [26]: 64 µg/mL (≈ 72.3 µM)

— ChEMBL document CHEMBL4270642, “Boronic ester-linked macrocyclic lipopeptides as serine protease inhibitors targeting Escherichia coli type I signal peptidase” (Eur J Med Chem, 2018)
